Measured values pooled from the literature.
Each line is one published result; the experiments were not run side by side.
Target: Homeodomain-interacting protein kinase 1 (HIPK1, Homo sapiens, UniProt Q86Z02)

SMILES	test	conditions	endpoint	value
C=CC(=O)N1CCC[C@@H](n2nc(-c3ccc(Oc4ccccc4)cc3)c3c(N)ncnc32)C1	enzyme activity, inhibitor	1 µM	inhibition	22%
Cc1ccc(NC(=O)c2ccnc(C(F)(F)F)c2)cc1-c1cc(OCCO)nc(N2CCOCC2)c1	binding, competition with immobilised ligand	1 µM	remaining binding	93%
COc1ccc2oc(-c3ccc4nc(N)oc4c3)c/c(=N\c3ccccc3NC(=O)CCN)c2c1	binding	1 µM	remaining binding	103%
C1=C/COCc2cc(ccc2OCCN2CCCC2)Nc2nccc(n2)-c2cccc(c2)COC/1	binding	0.1 µM	remaining binding	6.7%
CCCCC(=O)Nc1ccc(-c2ccc3ncn(CCC)c(=O)c3c2)cn1	binding, competition with immobilised ligand	0.5 µM	remaining binding	88%
C=CC(=O)N1CCC([C@@H]2CCNc3c(C(N)=O)c(-c4ccc(Oc5ccccc5)cc4)nn32)CC1	enzyme activity, inhibitor	1 µM	inhibition	26%
C[C@H]1CC[C@H](n2c3cnccc3c3cnc(Nc4ccc5c(n4)CCN(C(=O)CO)C5)nc32)CC1	binding, competition with immobilised ligand	1 µM	remaining binding	45%
C#Cc1cc(-c2cc(Nc3nc(N[C@@H](C)c4ccc(F)cn4)ncc3Cl)n[nH]2)ccc1C=O	enzyme activity, inhibitor	0.2 µM	inhibition	22.6%
